Experimental data pooled from the literature.
Each line is one published result; the experiments were not run side by side.
Target: Tyrosine-protein kinase Fyn (FYN, Homo sapiens, UniProt P06241)

Cn1cc(-c2cc(F)cc(N3CCn4c(cc5c4CCCC5)C3=O)c2CO)cc(Nc2ccc(N3CCN(C4COC4)CC3)cn2)c1=O  inhibition (enzyme activity, inhibitor; 0.1 µM): 8%
CC(C)(C)c1cc(C=C(C#N)C#N)cc(Br)c1O  remaining activity (enzyme activity, inhibitor; 0.5 µM): 67.2%
C#Cc1n[nH]c2c(-c3cn([C@@H](C)c4ccccn4)c(=O)[nH]c3=O)cc(F)cc12  inhibition (enzyme activity, inhibitor; 0.1 µM): 1.4%
Nc1ncc(-c2nc(N3CCOCC3)nc(N3CCOCC3)n2)c(C(F)F)n1  remaining binding (binding, competition with immobilised ligand; 10 µM): 100%
C#Cc1n[nH]c2c(-c3cn([C@@H](C)c4ccccc4)c(=O)[nH]c3=O)cc(F)cc12  inhibition (enzyme activity, inhibitor; 0.1 µM): 0.7%
COc1ncccc1-c1cnn2ccc(N3CCN(C(=O)OC(C)C)CC3)nc12  remaining binding (binding, competition with immobilised ligand; 1 µM): 49%
Cc1ncc(C)n2nc(/C=C/c3nc(N4CCCC4)cc(N4CCOCC4)n3)nc12  inhibition (enzyme activity, inhibitor; 10 µM): 9%
N#CC1(c2ccccn2)CCN(Cc2cc(C(=O)O)c(=O)n3ccccc23)CC1  remaining binding (cell-free assay, competition with immobilised ligand; 1 µM): 99%
O=c1[nH]c2ccccc2n1C1CCN(Cc2ccc(-c3[nH]c4cc5ncnc5cc4nc3-c3ccccc3)cc2)CC1  remaining signal (cell-free assay; 0.5 µM): 101%
Cn1cc(-c2cccc(N3CCc4c(sc5c4CC(C)(C)C5)C3=O)c2CO)cc(Nc2ccncn2)c1=O  inhibition (enzyme activity, inhibitor; 1 µM): 6%
Cn1cncc1[C@](O)(COc1ccc(C#N)cc1-c1ccc(OC(F)(F)F)cc1)c1ccc(C#N)cc1  remaining binding (cell-free assay, competition with immobilised ligand; 1 µM): 100%
O=C(Nc1cccnn1)N1CCN([C@@H]2CCOc3cc(C(F)(F)F)ccc32)CC1  inhibition (enzyme activity, inhibitor; 20 µM): 0%
Cc1nn(C)cc1-c1nc2c(N3CCN(Cc4ccc(Cl)cc4)CC3)c(Cl)cnc2[nH]1  remaining binding (binding, competition with immobilised ligand; 1 µM): 100%
